HNF4A DNA FP: change in binding of human HNF4A to DNA, primary screen, biochemical, fluorescence polarization, FITC-DNA | 0.3% of 360,000 active | activity change, % at 10 µM | AID 1224865, 2016 | 1 h; in the data active means activity change above about 30%, passing the limit was not always enough
PREPL inh: PREPL enzyme inhibitors, primary screen, biochemical, fluorescence polarization; 0.68% of 320,000 active; inhibition, % at 5.96 µM; recombinant PREPL, fluorescence polarization activity-based probe; in the data active means inhibition above about 43%;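 further: 0% = enzyme with DMSO and 100% = wells lacking enzyme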
Tb MetRS inh: T. brucei MetRS inhibitors, primary screen, biochemical, luminescence. purified T. brucei MetRS, ATP depletion, Kinase-Glo luminescence. 0.4% of 360,000 active. inhibition, % at 11.9 µM. methionyl-tRNA synthetase (Trypanosoma brucei brucei);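 active means inhibition above a per-plate cutoff of the control wells' mean inhibition plus 3 SD, cut at about 5.5% in these data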;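 further: 0% = DMSO wells median and 100% = median of wells with control inhibitor compound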
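Test system – parasite MetRS enzyme · Reagent – substrates ATP, L-methionine and bulk Escherichia coli tRNA · Doses – 11.9 µM compound single dose, 0.9% DMSO · Times – 15 min enzyme-compound preincubation, 2 h reaction, 10 min detection, 25 °C · Signal – Kinase-Glo luminescence, ATP depletion format · Controls – DMSO-only wells as low control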
Rpn11 inh: Rpn11 (PSMD14) deubiquitinase inhibitors, primary screen, biochemical, fluorescence polarization, uHTS | 26S proteasome non-ATPase regulatory subunit 14 (Homo sapiens), O00487 | human 26S proteasome, Ub4-pepOG fluorescence polarization; 20S core pre-blocked with epoxomicin | inhibition, % at 20 µM | 0.59% of 360,000 active;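 active means inhibition at 20 µM, scaled to each plate's controls, above about 33%, limit read from the data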
Neddyl block: inhibitors of cullin neddylation, primary screen, biochemical, TR-FRET, uHTS, NAE and Ubc12; inhibition, % at 25 µM; 0.58% of 360,000 active; AID 651699, 2012; in the data active means inhibition above about 36%
CSN inh: inhibitors of CSN-mediated cullin deneddylation, primary screen, biochemical, fluorescence polarization, uHTS; COP9 signalosome complex subunit 5 (Homo sapiens), Q92905; Purified CSN, SCF-Nedd8-OG deneddylation; inhibition, % at 12.5 µM; 0.38% of 360,000 active; AID 651999, 2013;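 active means pattern-corrected inhibition above about 35%, with an unprinted fluorescence ratio check between 0.5 and 1.5, limit read from the data, passing the limit was not always enough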;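 further: 0% = enzyme with substrate and 100% = substrate without enzyme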
Target sequence (Q92905 whole entry, looked up, one chain of several): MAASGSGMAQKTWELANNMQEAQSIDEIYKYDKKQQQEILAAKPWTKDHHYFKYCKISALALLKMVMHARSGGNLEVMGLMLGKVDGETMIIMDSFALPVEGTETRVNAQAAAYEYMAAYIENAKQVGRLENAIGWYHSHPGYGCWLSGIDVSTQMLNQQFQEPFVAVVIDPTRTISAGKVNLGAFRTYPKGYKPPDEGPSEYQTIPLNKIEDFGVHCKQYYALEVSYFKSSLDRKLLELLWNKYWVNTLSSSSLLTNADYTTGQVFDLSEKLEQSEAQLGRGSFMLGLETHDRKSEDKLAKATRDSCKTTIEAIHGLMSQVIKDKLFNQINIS
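Test system: Human Csn5 produced in HEK293T cells | Compound: 12.5 µM single point | Times: 90 min, room temperature | Signal: Fluorescence polarization readout | Read-out basis: % inhibition of substrate cleavage by Csn5 | Controls: no-enzyme wells high, enzyme-with-substrate wells low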
Rpn11 confirm: Rpn11 (PSMD14) deubiquitinase inhibitors, confirmation, biochemical, fluorescence polarization, single concentration; shares compounds with Rpn11 inh; purified human 26S proteasome, Ub4-pepOG fluorescence polarization; proteasome pretreated with epoxomicin; inhibition, % at 20 µM; 29% of 1,900 active
MMP-2 inh: MMP-2 enzyme inhibition, confirmation, counter-screen for RPN11 inhibitor project, biochemical, fluorescence, single concentration; 4% of 1,900 active; inhibition, % at 20 µM; shares compounds with Rpn11 inh; recombinant MMP-2, FRET peptide cleavage fluorescence;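 further: human MMP-2 activated beforehand with APMA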
Thrombin inh: bovine thrombin protease inhibition, confirmation, counter-screen for Rpn11 inhibitor project, biochemical, fluorescence polarization, single concentration | shares compounds with Rpn11 inh | bovine thrombin cleavage of Ub4-pepOG | inhibition, % at 20 µM | 13% of 1,900 active;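 active means mean inhibition at least 40% at 20 µM, or signal 3 deviations below plate average, so some actives read negative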;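 further: plate controls were thrombin with DMSO for no effect and buffer wells lacking thrombin for full effect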
* marks the source's active call; other numbers are inactive results; i = inactive; / = not tested or not shown. In the library only some 2.4% were active in any assay of this set; here they are far more common. Unless noted, no stated cut-off is given here; in the data, active means inhibition above about 40%; inactive means the rest.

SMILES	HNF4A DNA FP	PREPL inh	Tb MetRS inh	Rpn11 inh	Neddyl block	CSN inh	Rpn11 confirm	MMP-2 inh	Thrombin inh
O=C(CCCN1C(=O)/C(=C\c2cccs2)SC1=S)NNC(=O)c1cccnc1	12	-23	0	166*	-26	-5	3	13	-2
CC1=C(C(=O)N(C)C)CC(CC(=O)NCCN2CCOCC2)C(=O)N1Cc1ccc(F)cc1 (centres undefined)	-1	/	-1	3	3	1	/	/	/
O=C(c1ccco1)N(CCO)Cc1cc2cc3c(cc2[nH]c1=O)OCO3	-3	-4	0	-5	30	1	/	/	/
Cc1nnsc1C(=O)NC1CCCc2c1cnn2-c1cc(F)cc(F)c1 (centres undefined)	1	-3	0	-14	0	4	/	/	/
COc1ccc2nc(SCC(=O)Nc3ccc(S(=O)(=O)N4CCCC4)cc3)c(C#N)cc2c1	18	0	1	40*	i	10	21	-35	3
Cc1cc(C)c(C(=O)/C=C/c2cccs2)c(=O)[nH]1	-1	-9	-1	45*	5	2	1	-7	8
NCCCC[C@H]1CN=C(N)N1CC1CCCCC1	-29	9	0	34*	5	2	-12	-3	47*
Cc1ccc(C2CC(C(F)(F)F)n3ncc(C(=O)NCc4ccco4)c3N2)cc1 (centres undefined)	3	-22	0	-1	-7	5	/	/	/
Cc1cc(C)cc(NC(=O)C(OC(=O)c2ccc(NC(=O)CC#N)cc2)c2ccccc2)c1 (centres undefined)	12	-3	0	48*	6	6	25	-20	17
Cc1ccc(NC(=O)CSc2nc3[nH]ncc3c(=O)[nH]2)cc1Cl	-3	-25	0	51*	8	0	-9	-22	-10
Nc1ccc(S(=O)(=O)N2CCOCCOCCOCCOCCOCC2)cc1	-3	-4	-2	1	7	-4	/	/	/
O=C(CCSc1ccc(Cl)cc1)N1CCN(S(=O)(=O)c2ccccc2)CC1	-2	1	0	8	-3	4	/	/	/
C[C@@H]1CN([C@H](C)CO)C(=O)CCCn2nncc2CO[C@@H]1CN(C)S(C)(=O)=O	4	/	-3	2	-8	-1	/	/	/
Cc1ccc(CNC(=O)c2cccc3c2C(=O)c2ccc(N4CCOCC4)cc2S3(=O)=O)cc1	29	11	0	23	-29	3	/	/	/
C[C@H]([C@H](O)c1ccccc1)N(C)C(=O)CN	0	0	0	0	1	-5	/	/	/
Cc1nc2ccccc2c2oc(C(=O)N3CCC(N4CCCCC4)CC3)cc12	16	11	0	58*	9	16	18	-36	2
Oc1c(C=C2N=c3ccccc3=N2)sc(=S)n1-c1ccc2ccccc2c1	4	3	-1	6	-6	-6	/	/	/
C=CCn1cnc2c(c1=O)c1nc3ccccc3nc1n2/N=C/c1cccc(OC)c1OC	2	1	0	192*	11	59*	5	-25	-2
O=[N+]([O-])c1ccc(/C=N/Nc2ccc3ccccc3c2)o1	10	42	-1	41*	-7	23	25	9	13
Cc1ccc(C(=O)N/C(=C\c2ccc(-c3cc(Cl)ccc3Cl)o2)C(=O)NCc2cccnc2)cc1	0	-21	-1	51*	/	-5	5	-1	-2
